Results published in ChEMBL document CHEMBL2311289, “Novel 2-aminooctahydrocyclopentalene-3a-carboxamides as potent CCR2 antagonists” (Bioorg Med Chem Lett, 2013).

Columns and labels:
[1] = target: C-C chemokine receptor type 2 (Homo sapiens, UniProt P41597); test: Binding affinity to human CCR2
[2] = AUC in dog at 10 mg/kg, po; format: ADME, organism-based, Canis lupus familiaris; design: dose 10 mg/kg, route oral; settings: plasma
How it was run: (§1)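 Dog pharmacokinetics: oral dosing at 10 mpk in 0.5% methocel and intravenous dosing at 2 mpk in 20% HPbCD. Readouts were systemic clearance, Vdss, oral t1/2 and oral AUC.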

[3] = Oral bioavailability in dog at 10 mg/kg; format: ADME, organism-based, Canis lupus familiaris; settings: in vivo
[4] = Half life in dog at 10 mg/kg, po; format: ADME, organism-based, Canis lupus familiaris; design: dose 10 mg/kg, route oral; settings: in vivo; how it was run: as §1
[5] = Volume of distribution at steady state in dog at 10 mg/kg, po and 2 mg/kg iv; format: ADME, organism-based, Canis lupus familiaris; settings: in vivo, read-out: Vdss; how it was run: as §1
[6] = Clearance in dog at 10 mg/kg, po and 2 mg/kg iv; format: ADME, organism-based, Canis lupus familiaris; settings: in vivo; how it was run: as §1
[7] = system: Mus musculus; test: Antiinflammatory activity in thioglycollate-induced mouse peritonitis model expressing human CCR2 assessed as inhibition of macrophage infiltration administered as po bid; format: functional
How it was run: (§2)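 Acute inflammation model: peritonitis was induced with thioglycollate in mCCR2 knock-out/hCCR2 knock-in mice. Compound was given orally, and infiltration of macrophages into the peritoneum was measured.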

[8] = system: Mus musculus; test: Antiinflammatory activity in thioglycollate-induced mouse peritonitis model expressing human CCR2 assessed as inhibition of macrophage infiltration at 10 mg/kg, po bid relative to control; format: functional; how it was run: as §2
[9] = system: Mus musculus; test: Antiinflammatory activity in thioglycollate-induced mouse peritonitis model expressing human CCR2 assessed as inhibition of macrophage infiltration at 3 mg/kg, po bid relative to control; format: functional; how it was run: as §2
[10] = system: Mus musculus; test: Antiinflammatory activity in thioglycollate-induced mouse peritonitis model expressing human CCR2 assessed as inhibition of macrophage infiltration at 1 mg/kg, po bid relative to control; format: functional; how it was run: as §2
[11] = system: Mus musculus; test: Antiinflammatory activity in thioglycollate-induced mouse peritonitis model expressing human CCR2 assessed as inhibition of macrophage infiltration at 0.3 mg/kg, po bid relative to control; format: functional; how it was run: as §2
[12] = target: Cytochrome P450 2C9 (Homo sapiens, UniProt P11712); test: Inhibition of human CYP2C9; format: ADME
Cytochrome P450 2C9, sequence (P11712 whole entry): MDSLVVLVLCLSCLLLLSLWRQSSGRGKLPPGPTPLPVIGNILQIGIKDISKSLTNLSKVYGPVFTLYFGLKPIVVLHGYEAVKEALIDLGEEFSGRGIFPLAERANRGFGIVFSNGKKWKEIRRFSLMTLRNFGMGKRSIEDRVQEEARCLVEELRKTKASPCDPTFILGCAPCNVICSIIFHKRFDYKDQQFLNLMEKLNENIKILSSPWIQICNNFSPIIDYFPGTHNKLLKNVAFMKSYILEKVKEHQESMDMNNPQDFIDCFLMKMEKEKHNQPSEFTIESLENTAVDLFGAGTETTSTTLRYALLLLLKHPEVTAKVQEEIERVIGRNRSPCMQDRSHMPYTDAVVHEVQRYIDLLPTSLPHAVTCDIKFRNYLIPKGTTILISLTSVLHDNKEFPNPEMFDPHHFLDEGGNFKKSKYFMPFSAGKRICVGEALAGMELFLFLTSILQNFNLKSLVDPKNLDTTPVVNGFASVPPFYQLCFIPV

[13] = target: Cytochrome P450 3A4 (Homo sapiens, UniProt P08684); test: Inhibition of human CYP3A4; format: ADME
Cytochrome P450 3A4, sequence (P08684 whole entry): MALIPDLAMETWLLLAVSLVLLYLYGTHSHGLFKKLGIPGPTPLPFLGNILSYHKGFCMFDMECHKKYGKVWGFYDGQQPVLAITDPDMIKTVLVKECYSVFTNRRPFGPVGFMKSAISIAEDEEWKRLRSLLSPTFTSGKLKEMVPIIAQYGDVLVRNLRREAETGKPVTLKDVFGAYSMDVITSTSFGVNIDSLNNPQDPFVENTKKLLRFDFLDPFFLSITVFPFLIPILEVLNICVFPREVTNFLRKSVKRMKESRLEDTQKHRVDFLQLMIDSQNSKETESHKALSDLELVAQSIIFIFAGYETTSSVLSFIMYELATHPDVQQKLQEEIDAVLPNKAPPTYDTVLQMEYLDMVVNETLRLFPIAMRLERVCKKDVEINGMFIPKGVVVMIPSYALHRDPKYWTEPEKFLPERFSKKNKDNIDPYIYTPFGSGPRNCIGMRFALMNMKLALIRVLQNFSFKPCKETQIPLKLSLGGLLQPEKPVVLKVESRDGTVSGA

[14] = target: Cytochrome P450 2D6 (Homo sapiens, UniProt P10635); test: Inhibition of human CYP2D6; format: ADME
Cytochrome P450 2D6, sequence (P10635 whole entry): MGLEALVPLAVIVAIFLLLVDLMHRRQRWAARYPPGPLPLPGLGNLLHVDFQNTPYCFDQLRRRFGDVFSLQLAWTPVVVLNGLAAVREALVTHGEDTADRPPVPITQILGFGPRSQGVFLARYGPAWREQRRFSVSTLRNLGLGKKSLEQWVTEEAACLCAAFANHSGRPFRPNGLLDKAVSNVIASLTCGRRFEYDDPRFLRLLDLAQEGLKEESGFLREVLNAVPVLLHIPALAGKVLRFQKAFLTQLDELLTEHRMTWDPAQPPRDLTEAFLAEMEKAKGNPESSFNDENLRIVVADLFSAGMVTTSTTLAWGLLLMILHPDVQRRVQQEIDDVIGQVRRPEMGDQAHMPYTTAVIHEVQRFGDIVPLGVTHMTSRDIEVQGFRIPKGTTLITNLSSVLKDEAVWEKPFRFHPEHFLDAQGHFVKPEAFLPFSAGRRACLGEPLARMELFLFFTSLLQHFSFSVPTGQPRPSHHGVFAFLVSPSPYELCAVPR

[15] = target: Cytochrome P450 2C19 (Homo sapiens, UniProt P33261); test: Inhibition of human CYP2C19; format: ADME
Cytochrome P450 2C19, sequence (P33261 whole entry): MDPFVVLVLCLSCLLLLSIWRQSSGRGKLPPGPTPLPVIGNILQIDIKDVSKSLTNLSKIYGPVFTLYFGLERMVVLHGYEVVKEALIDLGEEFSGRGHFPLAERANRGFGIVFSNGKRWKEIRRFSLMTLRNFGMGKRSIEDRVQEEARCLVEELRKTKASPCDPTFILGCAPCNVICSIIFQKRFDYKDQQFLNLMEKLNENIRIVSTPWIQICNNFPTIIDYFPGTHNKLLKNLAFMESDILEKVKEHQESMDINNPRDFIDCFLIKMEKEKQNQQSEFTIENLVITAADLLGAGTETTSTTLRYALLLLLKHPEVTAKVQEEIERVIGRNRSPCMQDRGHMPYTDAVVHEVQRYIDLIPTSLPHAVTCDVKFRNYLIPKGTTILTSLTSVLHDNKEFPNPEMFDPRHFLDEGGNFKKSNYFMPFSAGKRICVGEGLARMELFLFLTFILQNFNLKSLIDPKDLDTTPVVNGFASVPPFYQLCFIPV

[16] = target: T1, Cytochrome P450 1A2 (Homo sapiens, UniProt P05177); test: Inhibition of human CYP1A2; format: ADME
T1 sequence (P05177 whole entry): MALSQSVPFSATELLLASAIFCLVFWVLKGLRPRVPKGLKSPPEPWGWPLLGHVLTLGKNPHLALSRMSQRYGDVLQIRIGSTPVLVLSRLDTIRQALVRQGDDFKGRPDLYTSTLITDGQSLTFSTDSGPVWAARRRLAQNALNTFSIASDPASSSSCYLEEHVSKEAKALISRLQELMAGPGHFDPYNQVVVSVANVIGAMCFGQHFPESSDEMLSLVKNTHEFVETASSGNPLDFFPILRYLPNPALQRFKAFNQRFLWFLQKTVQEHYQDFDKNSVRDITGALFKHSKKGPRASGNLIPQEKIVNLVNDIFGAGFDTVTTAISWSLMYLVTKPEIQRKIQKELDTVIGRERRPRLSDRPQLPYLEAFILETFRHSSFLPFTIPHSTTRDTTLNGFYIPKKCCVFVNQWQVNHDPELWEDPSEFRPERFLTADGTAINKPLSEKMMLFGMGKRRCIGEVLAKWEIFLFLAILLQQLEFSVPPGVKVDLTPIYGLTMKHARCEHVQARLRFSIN

[17] = target: Voltage-gated inwardly rectifying potassium channel KCNH2 (Homo sapiens, UniProt Q12809); test: Binding affinity to human ERG
Voltage-gated inwardly rectifying potassium channel KCNH2, sequence (Q12809 whole entry): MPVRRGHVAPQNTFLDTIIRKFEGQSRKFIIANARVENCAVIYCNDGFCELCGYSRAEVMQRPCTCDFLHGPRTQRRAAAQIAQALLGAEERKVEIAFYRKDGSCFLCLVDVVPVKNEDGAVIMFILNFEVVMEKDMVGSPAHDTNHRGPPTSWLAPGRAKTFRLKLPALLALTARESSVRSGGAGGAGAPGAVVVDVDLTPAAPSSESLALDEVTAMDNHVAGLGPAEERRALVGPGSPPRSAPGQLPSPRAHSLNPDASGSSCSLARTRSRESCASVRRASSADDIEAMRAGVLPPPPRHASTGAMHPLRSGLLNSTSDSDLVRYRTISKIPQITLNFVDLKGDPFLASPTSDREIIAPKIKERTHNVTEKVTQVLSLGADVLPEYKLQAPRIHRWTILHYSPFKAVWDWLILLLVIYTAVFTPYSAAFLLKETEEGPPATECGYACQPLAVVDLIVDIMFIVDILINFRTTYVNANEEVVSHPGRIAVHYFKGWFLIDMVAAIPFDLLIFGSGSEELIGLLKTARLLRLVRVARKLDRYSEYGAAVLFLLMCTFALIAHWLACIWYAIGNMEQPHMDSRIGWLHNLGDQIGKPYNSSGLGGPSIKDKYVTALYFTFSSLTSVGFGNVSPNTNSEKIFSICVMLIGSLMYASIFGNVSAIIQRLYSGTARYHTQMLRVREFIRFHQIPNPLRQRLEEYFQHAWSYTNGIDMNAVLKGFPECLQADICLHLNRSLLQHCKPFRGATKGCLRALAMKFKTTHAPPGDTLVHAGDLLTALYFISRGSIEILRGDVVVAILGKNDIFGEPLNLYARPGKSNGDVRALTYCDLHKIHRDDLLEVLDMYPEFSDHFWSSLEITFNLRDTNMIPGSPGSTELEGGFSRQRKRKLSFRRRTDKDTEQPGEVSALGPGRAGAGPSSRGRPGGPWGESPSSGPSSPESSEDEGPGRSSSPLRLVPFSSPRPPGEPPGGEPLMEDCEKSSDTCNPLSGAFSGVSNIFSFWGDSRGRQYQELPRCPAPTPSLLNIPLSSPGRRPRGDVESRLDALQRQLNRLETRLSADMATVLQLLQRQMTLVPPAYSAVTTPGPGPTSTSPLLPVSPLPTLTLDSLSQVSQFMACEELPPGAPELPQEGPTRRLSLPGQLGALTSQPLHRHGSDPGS

C-C chemokine receptor type 2, sequence (P41597 whole entry): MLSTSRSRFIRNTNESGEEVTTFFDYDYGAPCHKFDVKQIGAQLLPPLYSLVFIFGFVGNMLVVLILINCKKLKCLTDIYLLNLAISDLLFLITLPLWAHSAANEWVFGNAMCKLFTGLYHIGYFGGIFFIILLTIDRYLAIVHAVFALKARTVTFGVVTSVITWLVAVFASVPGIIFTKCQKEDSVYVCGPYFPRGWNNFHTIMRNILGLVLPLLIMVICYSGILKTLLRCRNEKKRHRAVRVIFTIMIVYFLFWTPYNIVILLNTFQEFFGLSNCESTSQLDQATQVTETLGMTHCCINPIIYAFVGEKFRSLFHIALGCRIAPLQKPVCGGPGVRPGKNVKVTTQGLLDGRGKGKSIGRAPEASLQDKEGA

| SMILES | IC50 [1] [nM] | IC50 [17] [nM] | other results |
| --- | --- | --- | --- |
| COC1COCCC1N[C@@H]1C[C@H]2C[C@@H](N(C)C)C[C@@]2(C(=O)N2CCc3ncc(C(F)(F)F)cc3C2)C1 (stereo not given in full) | 247 | – | – |
| CO[C@@H]1COCC[C@@H]1N[C@@H]1C[C@H]2CCC[C@@]2(C(=O)N2CCc3ncc(C(F)(F)F)cc3C2)C1 | – | – | AUC [2]: 12100 ng·h/mL; bioavailability [3]: 100%; half-life [4]: 3.4 h; Vd [5]: 2.3 L/kg; clearance [6]: 15.2 mL/min/kg; ED50 [7]: 0.1 mg/kg; inhibition in vivo at 10 mg/kg [8]: 101%; inhibition in vivo at 3 mg/kg [9]: 100%; inhibition in vivo at 1 mg/kg [10]: 100%; inhibition in vivo at 0.3 mg/kg [11]: 89%; IC50 [12]: > 10000 nM; IC50 [13]: 7500 nM; IC50 [14]: > 10000 nM; IC50 [15]: > 10000 nM; IC50 [16]: > 10000 nM |
| CCC(CC)N[C@@H]1C[C@H]2CCC[C@@]2(C(=O)N2CCc3ncc(C(F)(F)F)cc3C2)C1 | 3300 | > 50000 | – |
| O=C(N1CCc2ncc(C(F)(F)F)cc2C1)[C@@]12CCC[C@@H]1C[C@@H](NC1CCCC1)C2 | 2330 | 33500 | – |
| O=C(N1CCc2ncc(C(F)(F)F)cc2C1)[C@@]12CCC[C@@H]1C[C@@H](NC1CCCCC1)C2 | 1530 | – | – |
| O=C(N1CCc2ncc(C(F)(F)F)cc2C1)[C@@]12CCC[C@@H]1C[C@@H](NC1CCCCCC1)C2 | 699 | – | – |
| O=C(N1CCc2ncc(C(F)(F)F)cc2C1)[C@@]12CCC[C@@H]1C[C@@H](NC1CCSCC1)C2 | 874 | 23100 | – |
| O=C(N1CCc2ncc(C(F)(F)F)cc2C1)[C@@]12CCC[C@@H]1C[C@@H](NC1CCS(=O)(=O)CC1)C2 | 3560 | – | – |
| O=C(N1CCc2ncc(C(F)(F)F)cc2C1)[C@@]12CCC[C@@H]1C[C@@H](NC1CCOCC1)C2 | 125 | 25700 | – |
| O=C(N1CCc2ncc(C(F)(F)F)cc2C1)[C@@]12CCC[C@@H]1C[C@@H](NCC1CCOCC1)C2 | > 25000 | 47000 | – |
| O=C(N[C@@H]1C[C@H]2CCC[C@@]2(C(=O)N2CCc3ncc(C(F)(F)F)cc3C2)C1)C1CCOCC1 | > 25000 | > 50000 | – |
| O=C(N1CCc2ncc(C(F)(F)F)cc2C1)[C@@]12CCCC[C@@H]1C[C@@H](NC1CCOCC1)C2 | 7930 | 38900 | – |
| COC1COCCC1N[C@@H]1C[C@H]2C[C@@H](OC)C[C@@]2(C(=O)N2CCc3ncc(C(F)(F)F)cc3C2)C1 (mixture of isomers) | 200 | > 50000 | – |
| COC1COCCC1N[C@@H]1C[C@H]2C[C@H](N(C)C)C[C@@]2(C(=O)N2CCc3ncc(C(F)(F)F)cc3C2)C1 (mixture of isomers) | 8090 | – | – |
| COC1COCCC1N[C@@H]1C[C@H]2CCC[C@@]2(C(=O)N2CCc3ccc(C#N)cc3C2)C1 (mixture of isomers) | 1800 | – | – |
| COC1COCCC1N[C@@H]1C[C@H]2CCC[C@@]2(C(=O)N2CCc3ccc(OC(F)(F)F)cc3C2)C1 (mixture of isomers) | 16 | – | – |
| COC1COCCC1N[C@@H]1C[C@H]2CC(F)(F)C[C@@]2(C(=O)N2CCc3ncc(C(F)(F)F)cc3C2)C1 (mixture of isomers) | 95 | > 50000 | – |
| COC1COCCC1N[C@@H]1C[C@H]2C[C@H](F)C[C@@]2(C(=O)N2CCc3ncc(C(F)(F)F)cc3C2)C1 (mixture of isomers) | 23 | – | – |
| COC1COCCC1N[C@@H]1C[C@H]2C[C@@H](F)C[C@@]2(C(=O)N2CCc3ncc(C(F)(F)F)cc3C2)C1 (mixture of isomers) | 150 | – | – |
| COC1COCCC1N[C@@H]1C[C@H]2C[C@H](Cl)C[C@@]2(C(=O)N2CCc3ncc(C(F)(F)F)cc3C2)C1 (mixture of isomers) | 20 | > 50000 | – |

| SMILES | IC50 [1] [nM] | IC50 [17] [nM] | other results |
| --- | --- | --- | --- |
| COC1COCCC1N[C@@H]1C[C@H]2C[C@@H](Cl)C[C@@]2(C(=O)N2CCc3ncc(C(F)(F)F)cc3C2)C1 (mixture of isomers) | 45 | > 50000 | – |
| COC1COCCC1N[C@@H]1C[C@H]2C[C@H](C(F)(F)F)C[C@@]2(C(=O)N2CCc3ncc(C(F)(F)F)cc3C2)C1 (mixture of isomers) | 1260 | – | – |
| COC1COCCC1N[C@@H]1C[C@H]2C[C@@H](C(F)(F)F)C[C@@]2(C(=O)N2CCc3ncc(C(F)(F)F)cc3C2)C1 (mixture of isomers) | 263 | – | – |
| COC1COCCC1N[C@@H]1C[C@H]2C[C@H](C(N)=O)C[C@@]2(C(=O)N2CCc3ncc(C(F)(F)F)cc3C2)C1 (mixture of isomers) | 88 | – | – |
| COC1COCCC1N[C@@H]1C[C@H]2C[C@@H](C(N)=O)C[C@@]2(C(=O)N2CCc3ncc(C(F)(F)F)cc3C2)C1 (mixture of isomers) | 130 | – | – |
| COC1COCCC1N[C@@H]1C[C@H]2C[C@H](O)C[C@@]2(C(=O)N2CCc3ncc(C(F)(F)F)cc3C2)C1 (mixture of isomers) | 59 | > 50000 | – |
| COC1COCCC1N[C@@H]1C[C@H]2C[C@@H](O)C[C@@]2(C(=O)N2CCc3ncc(C(F)(F)F)cc3C2)C1 (mixture of isomers) | 58 | > 50000 | – |
| COC1COCCC1N[C@@H]1C[C@H]2C[C@H](OC)C[C@@]2(C(=O)N2CCc3ncc(C(F)(F)F)cc3C2)C1 (mixture of isomers) | 210 | > 50000 | – |
| COC1COCCC1N[C@@H]1C[C@H]2CCC[C@@]2(C(=O)N2CCc3ncccc3C2)C1 (mixture of isomers) | > 25000 | – | – |
| COC1COCCC1N[C@@H]1C[C@H]2CCC[C@@]2(C(=O)N2CCc3ncc(Cl)cc3C2)C1 (mixture of isomers) | 1100 | – | – |
| COC1COCCC1N[C@@H]1C[C@H]2CCC[C@@]2(C(=O)N2CCc3ncc(Br)cc3C2)C1 (mixture of isomers) | 200 | – | – |
| COC1COCCC1N[C@@H]1C[C@H]2CCC[C@@]2(C(=O)N2CCc3ncc([N+](=O)[O-])cc3C2)C1 (mixture of isomers) | 1500 | – | – |
| COc1cnc2c(c1)CN(C(=O)[C@@]13CCC[C@@H]1C[C@@H](NC1CCOCC1OC)C3)CC2 (mixture of isomers) | > 25000 | – | – |
| COC1COCCC1N[C@@H]1C[C@H]2CCC[C@@]2(C(=O)N2CCc3ncc(OC(C)C)cc3C2)C1 (mixture of isomers) | 5600 | – | – |
| COC1COCCC1N[C@@H]1C[C@H]2CCC[C@@]2(C(=O)N2CCc3ccc(F)cc3C2)C1 (mixture of isomers) | 4400 | – | – |
| COC1COCCC1N[C@@H]1C[C@H]2CCC[C@@]2(C(=O)N2CCc3ccc(Cl)cc3C2)C1 (mixture of isomers) | 400 | 42400 | – |
| COC1COCCC1N[C@@H]1C[C@H]2CCC[C@@]2(C(=O)N2CCc3ccc(Br)cc3C2)C1 (mixture of isomers) | 290 | 20300 | – |
| COC1COCCC1N[C@@H]1C[C@H]2CCC[C@@]2(C(=O)N2CCc3ccc(C(F)(F)F)cc3C2)C1 (mixture of isomers) | 34 | 27600 | – |
| COC1COCCC1N[C@@H]1C[C@H]2CCCC[C@@]2(C(=O)N2CCc3ncc(C(F)(F)F)cc3C2)C1 (mixture of isomers) | 1070 | – | – |
